Laboratory results published in ChEMBL document CHEMBL1144823, “Blood-brain barrier penetration by two dermorphin tetrapeptide analogues: role of lipophilicity vs structural flexibility” (J Med Chem, 2008).
The source made the active and inactive calls. Where a SMILES comes first, the peptide text is derived from it. [ ]: non-standard residue; d: D form. dNMeA = CN[C@H](C)C(=O)O; Sar = CNCC(=O)O

What was measured:
[1] = target: Delta-type opioid receptor (Rattus norvegicus, UniProt P33533); test: Displacement of [3H]deltorphin2 from delta opioid receptor in rat brain membrane; type: cell membranes
Delta-type opioid receptor (Rattus norvegicus, UniProt P33533), sequence (P33533 whole entry): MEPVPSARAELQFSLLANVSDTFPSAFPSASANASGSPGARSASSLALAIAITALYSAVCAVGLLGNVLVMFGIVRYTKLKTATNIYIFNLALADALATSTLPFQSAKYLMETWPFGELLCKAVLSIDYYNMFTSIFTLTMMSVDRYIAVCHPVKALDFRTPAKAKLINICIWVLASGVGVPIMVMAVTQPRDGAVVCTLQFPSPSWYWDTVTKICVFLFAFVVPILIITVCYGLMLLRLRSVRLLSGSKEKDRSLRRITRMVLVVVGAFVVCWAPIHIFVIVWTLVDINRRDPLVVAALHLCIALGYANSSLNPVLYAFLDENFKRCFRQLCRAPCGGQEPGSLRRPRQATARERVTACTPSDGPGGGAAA
Summary of the method: (§1)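 Competitive displacement on rat brain membranes: [³H]naloxone for mu sites and [³H]deltorphin II for delta sites, giving IC50 values. Selectivity is expressed as IC50(mu)/IC50(delta).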

[2] = target: Delta-type opioid receptor (Mus musculus, UniProt P32300); test: Agonist activity at delta opioid receptor in mouse vas deferens; type: functional, tissue-based
Delta-type opioid receptor (Mus musculus, UniProt P32300), sequence (P32300 whole entry): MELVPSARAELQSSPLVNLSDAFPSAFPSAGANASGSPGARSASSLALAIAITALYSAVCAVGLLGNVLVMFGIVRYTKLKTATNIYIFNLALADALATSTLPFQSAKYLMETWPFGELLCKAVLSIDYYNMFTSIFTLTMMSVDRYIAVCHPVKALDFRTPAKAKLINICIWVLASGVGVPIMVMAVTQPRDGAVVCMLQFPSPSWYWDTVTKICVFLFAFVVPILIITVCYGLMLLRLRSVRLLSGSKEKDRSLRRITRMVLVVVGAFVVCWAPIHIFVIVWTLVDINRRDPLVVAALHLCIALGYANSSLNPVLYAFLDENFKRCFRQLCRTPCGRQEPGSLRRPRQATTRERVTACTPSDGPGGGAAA
Summary of the method: (§2)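 Isolated guinea pig ileum and mouse vas deferens preparations. A [Leu⁵]enkephalin standard dose–response curve was run for each ileum and vas preparation. Compound IC50 values were normalized to that standard by a published procedure.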

Mu-type opioid receptor [3] = target: Mu-type opioid receptor (Cavia porcellus, UniProt P97266); test: Agonist activity at mu opioid receptor in guinea pig ileum; type: functional, tissue-based; summary of the method: as §2
Mu-type opioid receptor (Cavia porcellus, UniProt P97266), sequence (P97266 whole entry): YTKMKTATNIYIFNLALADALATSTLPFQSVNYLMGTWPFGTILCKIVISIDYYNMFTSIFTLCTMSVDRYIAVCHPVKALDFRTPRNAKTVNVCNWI

Mu-type opioid receptor [4] = target: Mu-type opioid receptor (Rattus norvegicus, UniProt P33535); test: Displacement of [3H]naloxone from mu opioid receptor in rat brain membrane; type: cell membranes; summary of the method: as §1
Mu-type opioid receptor (Rattus norvegicus, UniProt P33535), sequence (P33535 whole entry): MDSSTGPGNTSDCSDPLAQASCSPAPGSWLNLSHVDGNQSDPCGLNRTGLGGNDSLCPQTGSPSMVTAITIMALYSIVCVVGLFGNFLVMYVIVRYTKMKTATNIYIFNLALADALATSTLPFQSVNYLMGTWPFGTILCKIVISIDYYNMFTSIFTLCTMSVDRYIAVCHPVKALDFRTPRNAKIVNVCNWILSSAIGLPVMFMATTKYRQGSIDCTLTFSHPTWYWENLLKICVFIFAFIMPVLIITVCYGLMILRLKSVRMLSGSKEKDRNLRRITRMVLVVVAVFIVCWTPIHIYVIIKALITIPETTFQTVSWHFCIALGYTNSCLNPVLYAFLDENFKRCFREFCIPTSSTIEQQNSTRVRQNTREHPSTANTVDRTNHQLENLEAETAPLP

Rattus norvegicus = organism: Rattus norvegicus; test: Ratio of IC50 for mu opioid receptor in rat brain to IC50 for delta opioid receptor in rat brain; type: tissue-based; summary of the method: as §1
[5] = target: Kappa-type opioid receptor (Cavia porcellus) (UniProt P41144); test: Displacement of [3H]U-69593 from kappa opioid receptor in guinea pig brain membrane at 10 uM; type: cell membranes
Kappa-type opioid receptor (Cavia porcellus), sequence (P41144 whole entry): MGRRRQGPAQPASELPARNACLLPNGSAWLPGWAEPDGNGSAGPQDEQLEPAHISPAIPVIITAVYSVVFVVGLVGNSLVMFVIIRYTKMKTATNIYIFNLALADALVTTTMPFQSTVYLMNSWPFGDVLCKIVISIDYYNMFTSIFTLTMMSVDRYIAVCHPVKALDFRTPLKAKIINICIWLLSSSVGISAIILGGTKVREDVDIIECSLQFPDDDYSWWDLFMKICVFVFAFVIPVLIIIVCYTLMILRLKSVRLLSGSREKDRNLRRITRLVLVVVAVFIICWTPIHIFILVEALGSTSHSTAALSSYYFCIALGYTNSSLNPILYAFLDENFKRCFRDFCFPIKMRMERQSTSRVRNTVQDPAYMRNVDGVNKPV
Summary of the method: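 Displacement of [³H]U69,593 from guinea pig brain membrane sites, with test concentrations up to 10 µM.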

Mus musculus [6] = test: Analgesic activity in C57 mouse at 2 mg/kg, iv after 15 mins by tail flick test; type: functional, organism-based; parameters: dose 2 mg/kg
Summary of the method: (§3)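 Male C57 mice (20–25 g) housed in groups of five on a 12 h light-dark cycle. Peptide in saline was injected into the tail vein (10 mL/kg total) and flushed with saline; controls received saline. Warm-water (55 °C) tail-flick test, three trials, 15 s cutoff. %MPE = (post − control)/(cutoff − control) × 100, read at baseline, 5, 15, 30, 60 and 120 min. One-way ANOVA at each time point.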

Mus musculus [7] = test: Analgesic activity in C57 mouse at 2 mg/kg, iv after 5 mins by tail flick test; type: functional, organism-based; parameters: dose 2 mg/kg; summary of the method: as §3

SMILES | IC50 [1] | IC50 [2] | IC50 (Mu-type opioid receptor [3]) | IC50 (Mu-type opioid receptor [4]) | Ratio IC50 (Rattus norvegicus) | Activity [5] | Activity (Mus musculus [6]) | Activity (Mus musculus [7])
C[C@H](C(=O)N[C@H]1Cc2ccccc2CN(CC(N)=O)C1=O)N1Cc2cc(O)ccc2C[C@H](N)C1=O | 17.8 µM | 30.3 µM | 3.64 µM | 20.8 µM | 1.17 | inactive | – | –
C[C@H](C(=O)N[C@@H](Cc1ccccc1)C(=O)N(C)CC(N)=O)N(C)C(=O)[C@@H](N)Cc1ccc(O)cc1 (H-Y[dNMeA]F[Sar]-NH2) | 7.1 µM | 79.7 µM | 22 µM | 28.1 µM | 3.96 | inactive | Active | Active
